SMILES strings stand for the structures. pIC50: −log10 of the molar value. Bounds are passed on as bounds.

A word on the pIC50: it is the IC50 on a negative log10 scale, so that one unit is a factor of ten. Higher therefore signals a low IC50.

The test system of one assay is A549. Description: Cytotoxicity against human A549 cells after 48 hrs. Type of assay: functional, cell-based. The note with it: A549, 48 h. In a few lines:
(§1)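 Cells grown in MEM (Earle's salts, L-glutamine) with 10% FBS, vitamins, amino acids, pyruvate, penicillin/streptomycin at 37 °C, 5% CO2. 5 × 10³ cells/well adhered 16 h, then increasing concentrations in DMSO (final 0.5% v/v) for 48 h. Resazurin fluorescence read at ex 530/em 590 nm; survival vs control wells after blank subtraction. Three experiments in triplicate; IC50 as mean ± standard deviation.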

The next assay deals with PC-3. Description: Cytotoxicity against human PC3 cells after 48 hrs. As to conditions: PC-3, 48 h. Type of assay: functional, cell-based. In a few lines:
as §1

The test system of the next assay is DLD-1. Description: Cytotoxicity against human DLD1 cells after 48 hrs. The note with it: DLD-1, 48 h. The format is functional, cell-based. In a few lines: as §1
The next assay relates to MCF7. Kind of assay: Cytotoxicity against human MCF7 cells after 48 hrs. Type of assay: functional, cell-based. As to conditions: MCF7, 48 h. A digest of the protocol:
as §1

Assay [1] can be described thus: Cytotoxicity against human WS1 cells after 48 hrs. The format is cell-based. The note with it: WS1, 48 h.

As to `C=C(C)[C@@H]1CC[C@]2(C(=O)O[C@@H]3O[C@@H](C)[C@H](O)[C@@H](O)[C@H]3O)CC[C@]3(C)[C@H](CC[C@@H]4[C@@]5(C)CC[C@H](O[C@@H]6O[C@@H](C)[C@H](O)[C@@H](O)[C@H]6O)C(C)(C)[C@@H]5CC[C@]43C)[C@@H]12`, the pIC50 in the assay on A549 was 5.14; in the assay with PC-3, 5.14; in the assay with DLD-1 it was 5.14; in the assay with MCF7, 5.22; in assay [1] it was 5.31.
`C=C(C)[C@@H]1CC[C@]2(C(=O)O[C@@H]3O[C@H](CO)[C@@H](O)[C@H](O)[C@H]3O)CC[C@]3(C)[C@H](CC[C@@H]4[C@@]5(C)CC[C@H](O[C@@H]6OC[C@H](O)[C@H](O)[C@H]6O)C(C)(C)[C@@H]5CC[C@]43C)[C@@H]12`: the pIC50 was 4.12 with A549; 4.17 in the assay on PC-3; 4.22 with DLD-1; 4.64 in the assay with MCF7; 4.30 in assay [1].
In the same order, the values of `C=C(C)[C@@H]1CC[C@]2(CO)CC[C@]3(C)[C@H](CC[C@@H]4[C@@]5(C)CC[C@H](O)C(C)(C)[C@@H]5CC[C@]43C)[C@@H]12` [BETULIN] are 5.42, 4.75, 5.18, 4.63 and 5.44.
For `C=C(C)[C@@H]1CC[C@]2(CO[C@@H]3O[C@H](CO)[C@@H](O)[C@H](O)[C@H]3O)CC[C@]3(C)[C@H](CC[C@@H]4[C@@]5(C)CC[C@H](O[C@@H]6OC[C@H](O)[C@H](O)[C@H]6O)C(C)(C)[C@@H]5CC[C@]43C)[C@@H]12`, in that order: below 4.00, 5.28, 4.72, 5.02 and 5.35.
`C=C(C)[C@@H]1CC[C@]2(C(=O)O[C@@H]3O[C@H](CO)[C@@H](O)[C@H](O)[C@H]3O)CC[C@]3(C)[C@H](CC[C@@H]4[C@@]5(C)CC[C@H](O)C(C)(C)[C@@H]5CC[C@]43C)[C@@H]12`: the pIC50 (with A549; with PC-3; in the assay with DLD-1; in the assay with MCF7; in assay [1]) was below 4.00 each time.
In the case of `C=C(C)[C@@H]1CC[C@]2(C(=O)O[C@@H]3O[C@H](CO)[C@@H](O)[C@H](O)[C@H]3O)CC[C@]3(C)[C@H](CC[C@@H]4[C@@]5(C)CC[C@H](O[C@@H]6O[C@@H](C)[C@H](O)[C@@H](O)[C@H]6O)C(C)(C)[C@@H]5CC[C@]43C)[C@@H]12`, the negative-log IC50 (pIC50) with A549 is 4.64; in the assay with PC-3 it was 4.95; in the assay on DLD-1, 4.96; with MCF7, 5.24; in assay [1], 5.05.
In the same order, the values of `C=C(C)[C@@H]1CC[C@]2(C(=O)O[C@@H]3O[C@H](CO)[C@@H](O)[C@H](O)[C@H]3O)CC[C@]3(C)[C@H](CC[C@@H]4[C@@]5(C)CC[C@H](O[C@@H]6O[C@H](CO)[C@@H](O)[C@H](O)[C@H]6O)C(C)(C)[C@@H]5CC[C@]43C)[C@@H]12` are below 4.00, 4.18, below 4.00, 4.70 and 4.46.
In the same order, the values of `COc1cc([C@@H]2c3cc4c(cc3[C@@H](O[C@@H]3O[C@@H]5CO[C@@H](C)O[C@H]5[C@H](O)[C@H]3O)[C@H]3COC(=O)[C@H]23)OCO4)cc(OC)c1O` [ETOPOSIDE] are 5.92, 5.77, 4.57, 6.15 and 4.47.
In the same order, the values of `C=C(C)[C@@H]1CC[C@]2(C(=O)O)CC[C@]3(C)[C@H](CC[C@@H]4[C@@]5(C)CC[C@H](O)C(C)(C)[C@@H]5CC[C@]43C)[C@@H]12` [BETULINIC ACID] are 4.99, 4.40, 4.82, 4.39 and 4.92.
For `C=C(C)[C@@H]1CC[C@]2(CO[C@@H]3O[C@H](CO)[C@@H](O)[C@H](O)[C@H]3O)CC[C@]3(C)[C@H](CC[C@@H]4[C@@]5(C)CC[C@H](O[C@@H]6O[C@@H](C)[C@H](O)[C@@H](O)[C@H]6O)C(C)(C)[C@@H]5CC[C@]43C)[C@@H]12`, the pIC50 with A549 was 4.77; in the assay on PC-3, 5.16; in the assay with DLD-1, 4.97; in the assay on MCF7, 5.05; in assay [1], 5.28.
In the same order, the values of `C=C(C)[C@@H]1CC[C@]2(CO[C@@H]3O[C@H](CO)[C@@H](O)[C@H](O)[C@H]3O)CC[C@]3(C)[C@H](CC[C@@H]4[C@@]5(C)CC[C@H](O[C@@H]6O[C@H](CO)[C@@H](O)[C@H](O)[C@H]6O)C(C)(C)[C@@H]5CC[C@]43C)[C@@H]12` are below 4.00, below 4.00, 4.57, 4.84 and 4.70.
On to `C=C(C)[C@@H]1CC[C@]2(CO[C@@H]3O[C@@H](C)[C@H](O)[C@@H](O)[C@H]3O)CC[C@]3(C)[C@H](CC[C@@H]4[C@@]5(C)CC[C@H](O[C@@H]6O[C@@H](C)[C@H](O)[C@@H](O)[C@H]6O)C(C)(C)[C@@H]5CC[C@]43C)[C@@H]12`, for which the pIC50 was 5.72 in the assay on A549; 5.74 in the assay on PC-3; 5.72 in the assay on DLD-1; 5.77 in the assay on MCF7; 5.89 in assay [1].
Take `C=C(C)[C@@H]1CC[C@]2(CO[C@@H]3O[C@H](CO)[C@@H](O)[C@H](O)[C@H]3O)CC[C@]3(C)[C@H](CC[C@@H]4[C@@]5(C)CC[C@H](O)C(C)(C)[C@@H]5CC[C@]43C)[C@@H]12`: the pIC50 (in the assay on A549; in the assay on PC-3; with DLD-1; in the assay with MCF7; in assay [1]) was below 4.00 throughout.

Source of the values: ChEMBL document CHEMBL1151813, “Synthesis and cytotoxicity of bidesmosidic betulin and betulinic acid saponins” (J Nat Prod, 2009).
